This is an account of results in ChEMBL document CHEMBL1126550, “Nanomolar-affinity, non-peptide oxytocin receptor antagonists” (J Med Chem, 1993).

What is called Ki is the equilibrium dissociation constant of an inhibitor or competing ligand from its target. Lower therefore signals tighter binding. By IC50 is commonly meant the point on the concentration scale where inhibition reaches its midpoint. Higher therefore signals weaker potency.

Assay [1] deals with T1, Oxytocin receptor (Homo sapiens, UniProt P30559).
T1 sequence (P30559 whole entry): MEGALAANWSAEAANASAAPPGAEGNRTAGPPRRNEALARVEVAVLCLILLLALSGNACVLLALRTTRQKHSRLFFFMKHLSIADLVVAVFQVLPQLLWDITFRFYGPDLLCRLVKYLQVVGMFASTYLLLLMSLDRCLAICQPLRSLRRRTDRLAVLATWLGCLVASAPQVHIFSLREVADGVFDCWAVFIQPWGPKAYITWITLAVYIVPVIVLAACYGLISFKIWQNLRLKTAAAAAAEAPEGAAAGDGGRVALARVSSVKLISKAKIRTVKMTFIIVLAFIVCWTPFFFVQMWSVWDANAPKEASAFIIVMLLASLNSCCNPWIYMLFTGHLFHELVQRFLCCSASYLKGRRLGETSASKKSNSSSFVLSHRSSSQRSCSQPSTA
The assay is described as follows: Tested against human uterine OT receptor.

Assay [2] addresses T2, Oxytocin receptor (Rattus norvegicus, UniProt P70536).
T2 sequence (P70536 whole entry): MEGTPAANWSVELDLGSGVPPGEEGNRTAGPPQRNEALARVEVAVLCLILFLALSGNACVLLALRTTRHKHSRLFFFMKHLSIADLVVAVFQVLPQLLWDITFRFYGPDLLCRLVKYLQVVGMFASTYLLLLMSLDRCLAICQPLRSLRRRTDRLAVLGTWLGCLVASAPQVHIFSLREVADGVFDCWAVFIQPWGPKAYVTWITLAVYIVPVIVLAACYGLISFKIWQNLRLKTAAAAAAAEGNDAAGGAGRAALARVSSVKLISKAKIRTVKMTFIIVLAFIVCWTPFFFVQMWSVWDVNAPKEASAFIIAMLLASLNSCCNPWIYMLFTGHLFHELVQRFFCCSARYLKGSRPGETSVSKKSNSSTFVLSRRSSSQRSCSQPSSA
The assay is described as follows: Inhibition of radioligand [3H]oxytocin binding at the oxytocin (OT) receptor in rat uterine tissue. In short, it runs like this:
(§1)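 Uteri taken from rats given diethylstilbestrol dipropionate (0.3 mg/kg ip, 18–24 h before), crude membranes. 1 nM [3H]OT (30–60 Ci/mmol), equilibrium 60 min at 22 °C in 50 mM Tris-HCl, 5 mM MgCl2, 0.1% BSA, pH 7.4. Nonspecific binding with 1 mM unlabeled OT. Filtered on glass fiber. Initial single-concentration screen, then IC50 from seven concentrations by linear regression.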

The target of assay [3] is T2, Oxytocin receptor. The assay is described as follows: Tested against rat uterine OT receptor. A digest of the protocol: as §1
In assay [4] the test system is Rattus norvegicus. As to the kind of experiment: Tested for inhibition of OT-stimulated uterine activity in the rat after an intravenous dose. Type of assay: functional.
Assay [5] is filed under the species Rattus norvegicus. As to the kind of experiment: Tested for antagonistic activity in isolated rat uterus. Type of assay: functional. Particulars: read-out: pA2 (converted).
The next assay deals with Vasopressin V1 receptor (Rattus norvegicus, UniProt P48974+P30560). The assay is described as follows: Inhibition of radioligand [3H]AVP binding to the vasopressin V1 receptor in rat liver tissue. A digest of the protocol: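 Crude membranes from male rat liver (V1 sites) competed with 1 nM [3H]AVP (80–90 Ci/mmol). Equilibrium 30 min, 30 °C, buffer 100 mM Tris-HCl, 5 mM MgCl2, 0.1% BSA, 50 μM PMSF, 50 μg/mL bacitracin, pH 8.0. 10 μM unlabeled AVP for nonspecific binding. Filtration through glass-fiber filters. IC50 from linear regression over seven concentrations.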

Another assay has as its target Vasopressin V2 receptor (Rattus norvegicus, UniProt Q00788). As to the kind of experiment: Inhibition of radioligand [3H]-AVP binding to the vasopressin V2 receptor in rat kidney tissue. In short, it runs like this:
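[3H]AVP (80–90 Ci/mmol) at 2 nM competed on crude membranes from male rat kidney medulla (V2 sites). Equilibrium 30 min at 30 °C in 100 mM Tris-HCl, 5 mM MgCl2, 0.1% BSA, 50 μM PMSF, 50 μg/mL bacitracin, pH 8.0. Nonspecific binding with 10 μM unlabeled AVP. Glass-fiber filtration. IC50 by linear regression of % inhibition vs log concentration, seven concentrations.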

Each structure is given as a SMILES string.

Sequence of Vasopressin V2 receptor (Q00788 whole entry): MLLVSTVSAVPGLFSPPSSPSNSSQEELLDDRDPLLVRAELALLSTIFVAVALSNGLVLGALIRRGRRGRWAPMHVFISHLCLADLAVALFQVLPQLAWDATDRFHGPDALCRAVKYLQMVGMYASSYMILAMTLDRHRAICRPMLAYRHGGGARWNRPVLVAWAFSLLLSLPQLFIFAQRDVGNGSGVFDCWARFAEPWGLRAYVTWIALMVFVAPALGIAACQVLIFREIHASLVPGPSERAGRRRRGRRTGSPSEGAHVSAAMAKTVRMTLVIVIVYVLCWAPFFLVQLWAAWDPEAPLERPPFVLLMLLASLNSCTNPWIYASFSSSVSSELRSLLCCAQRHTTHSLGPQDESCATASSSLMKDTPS

`CC1(C)[C@@H]2CC[C@@]1(CS(=O)(=O)N1CCC3(CCc4ccccc43)CC1)[C@@H](NC(=O)Cc1c[nH]cn1)C2`: the inhibitory constant (Ki) came to 0.061 µM at Oxytocin receptor [1] and 0.026 µM at Oxytocin receptor [3]. Besides, the IC50 at Oxytocin receptor [2] was found to be 0.052 µM; at Vasopressin V1 receptor, 5.6 µM; at Vasopressin V2 receptor it was 17 µM. This molecule had an AD50 in the assay with Rattus norvegicus [4] of 1.5 mg/kg. Besides, in the assay filed under Rattus norvegicus [5], the Kb is 0.0117 µM.
